{
  "source": "paper PMC10774712",
  "about": "(RSC Advances, 2024)",
  "key": {"[1]": {"tested_on": "NCI 60 cancer cell lines", "experiment": "NCI 60 cell panel anti-proliferative assay", "format": "cell-based, human", "settings": "10 μM single dose"}, "[2]": {"tested_on": "HOP-92", "experiment": "NCI 60 SRB assay", "format": "cell-based", "settings": "Homo sapiens, HOP-92, read-out: growth inhibition"}, "[3]": {"target": "EGFR tyrosine kinase (Homo sapiens, UniProt P00533)", "experiment": "In vitro EGFR tyrosine kinase activity", "format": "biochemical", "settings": "read-out: EGFR ± SD IC50"}, "[4]": {"tested_on": "P-glycoprotein", "experiment": "Quantitative real time PCR for P-glycoprotein", "format": "cell-based", "settings": "MDA-MB-468/ADR cells, 72 h, in comparison to the control (1)", "in_short": "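P-gp gene expression measured by real-time RT-PCR in 1 × 10⁵ MDA-MB-468 cells. Cells exposed to test compound at 0.125, 0.250, 0.500 and 1.000 μM for 72 h. Expression reported as fold change relative to untreated control, set at 1.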"}, "[5]": {"tested_on": "DOX/MDA-MB-468 cells", "experiment": "MTT cytotoxicity in drug-resistant DOX/MDA-MB-468 cell line", "format": "cell-based", "settings": "read-out: IC50 DOX/MDA-MB-468, drug-resistant DOX/MDA-MB-468 cells"}, "[6]": {"tested_on": "MDA-MB-468 cells", "experiment": "Cell cycle analysis", "format": "cell-based", "settings": "for cell cycle arrest (in words): MDA-MB-468", "in_short": "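Cells plated at 4 × 10⁶ per T75 flask and treated with test compound for 24 and 48 h. Harvested by trypsinisation, washed in PBS and fixed in ice-cold absolute alcohol. DNA stained with a commercial cell-cycle DNA reagent kit per the maker's instructions. Phase distribution determined by flow cytometry.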"}, "[7]": {"tested_on": "MDA-MB-468 cells", "experiment": "Annexin-V-FITC/PI apoptosis assay", "format": "cell-based", "in_short": "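MDA-MB-468 cells seeded at 4 × 10⁶ per T75 flask and exposed to test compound for 24 and 48 h, with a DMSO control. Cells trypsinised; 0.5 × 10⁶ cells washed twice in PBS and stained with 5 μl annexin V-FITC plus 5 μl PI in 1× binding buffer, 15 min, room temperature, dark. Read by flow cytometry; early, late and total apoptotic fractions scored.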"}, "[8]": {"tested_on": "male Wistar rats", "experiment": "Toxicological study / calculation of LD50", "format": "in vivo, rat", "in_short": "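Adult male Wistar rats, 200 ± 20 g, acclimatised 7 days at 22 ± 3 °C under a natural light cycle and fasted 18 h before dosing. Single dose of test compound in 0.5 mL DMSO. Five dose levels given to groups of five rats.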"}},
  "note": "Entries after “also recorded” stand apart in the source; their conditions may differ.",
  "data": [
    {"compound": "CSc1nc(-c2ccc(Cl)cc2)c2c(NC(=O)c3ccccc3)nnc-2[nH]1", "note": "[Compound 6, N-(4-(4-Chlorophenyl)-6-(methylthio)-7H-pyrazolo[3,4-d]pyrimidin-3-yl)benzamide]", "values": [
      {"measurement": "antiproliferative activity (in words)", "setting": "[1]; most of the cancer cell lines", "result": "poor antiproliferative activity"},
      {"measurement": "inhibition at 10 µM", "setting": "[2]", "result": "> 100", "unit": "%"}
    ]},
    {"compound": "Ethyl 1-(3-benzamido-4-(4-chlorophenyl)-7H-pyrazolo[3,4-d]pyrimidin-6-yl)-5-(2,4-dichlorophenyl)-3-oxo-2,3-dihydro-1H-pyrazole-4-carboxylate [Compound 16]", "values": [
      {"measurement": "IC50", "setting": "[3]", "result": "34 ± 2", "unit": "nM"},
      {"measurement": "MDA-MB-468 P-glycoprotein fold change", "setting": "[4]", "result": 0.449, "unit": "fold"},
      {"measurement": "IC50", "setting": "[5]", "result": 844, "unit": "nM"},
      {"measurement": "cell cycle arrest (in words)", "setting": "[6]", "result": "cell cycle arrest at the S phase; also recorded: G1 and S phases arrest pattern"},
      {"measurement": "cells in S phase (%DIP S)", "setting": "[6]; MDA-MB-468, compound at its IC50, control 22.98%", "result": 28.16, "unit": "%"},
      {"measurement": "cells in G1 phase (%DIP G1)", "setting": "[6]; MDA-MB-468, compound at its IC50, control 52.76%", "result": 57.41, "unit": "%"},
      {"measurement": "cell cycle arrest (in words)", "setting": "[6]; listed as 16a", "result": "induce cell cycle arrest with concurrent increase in G1 and S population"},
      {"measurement": "apoptosis induction (in words)", "setting": "[7]; MDA-MB-468", "result": "increased the percentage of apoptotic cells in a time-dependent manner"},
      {"measurement": "late cellular apoptosis", "setting": "[7]; MDA-MB-468, IC50 of compound, DMSO control 0.27%", "result": 54.61, "unit": "%"},
      {"measurement": "early/primary apoptosis", "setting": "[7]; MDA-MB-468, IC50 of compound, DMSO control 0.39%, lower right quadrant", "result": 18.08, "unit": "%"},
      {"measurement": "total apoptosis", "setting": "[7]; MDA-MB-468, IC50 of compound, DMSO control 2.09%", "result": 46.59, "unit": "%"},
      {"measurement": "late apoptosis", "setting": "[7]; MDA-MB-468, IC50 of compound, control 0.25%, upper right quadrant", "result": 31.47, "unit": "%"},
      {"measurement": "time to death", "setting": "[8]; 1000 mg kg^−1", "result": "≤ 7", "unit": "days"},
      {"measurement": "toxic signs", "setting": "[8]; 1000 mg kg^−1, after intraperitoneal injection", "result": "abdominal muscle contractions and ataxia signs"},
      {"measurement": "effect on the animals", "setting": "[8]; doses 55, 90 and 100 mg kg^−1", "result": "does not produce any significant effect"}
    ]},
    {"compound": "N-(4-(4-Chlorophenyl)-6-(4-cyano-5-(2,4-dichlorophenyl)-3-oxo-2,3-dihydro-1H-pyrazol-1-yl)-7H-pyrazolo[3,4-d]pyrimidin-3-yl)benzamide [Compound 15]", "values": [
      {"measurement": "IC50", "setting": "[3]", "result": "135 ± 6", "unit": "nM"},
      {"measurement": "MDA-MB-468 P-glycoprotein fold change", "setting": "[4]", "result": 0.301, "unit": "fold"},
      {"measurement": "IC50", "setting": "[5]", "result": 267, "unit": "nM"},
      {"measurement": "cell growth inhibition", "setting": "[1]; some melanoma, ovarian, renal and breast cancer cell lines", "result": "above 100%"}
    ]}
  ]
}
